Results taken from ChEMBL document CHEMBL4831535, “Reducing the Toxicity of Designer Aminoglycosides as Nonsense Mutation Readthrough Agents for Therapeutic Targets” (ACS Med Chem Lett, 2021).
Calls of active or inactive are those of the source. No cut-off for these calls is given here.

Tests used:
Format in all cases: cell-based
[1] = tested on: Fibroblast; assay: Cytotoxicity against human fibroblast assessed as reduction in cell viability at up to 0.5 mg/ml measured after 48 hrs by fluorescent live-cell promega ApoLive-glo multiplex assay
Procedure, shortened: (§1)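 Wild-type fibroblasts exposed to a range of concentrations for 48 h. Cell viability read out with the ApoLive-Glo Multiplex Assay.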

[2] = tested on: Premature termination codon; assay: Induction of read through activity at TP53 R213X mutant premature termination codon in human DMS-114 cells assessed as increase in production of full length p53 at 31 to 250 ug/ml measured after 48 hrs by capillary electrophoresis western analysis; conditions: dose 31-250 µg/ml
Procedure, shortened: (§2)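 DMS-114 cells exposed to a range of concentrations for 48 h. Full-length and truncated p53 measured by capillary electrophoresis western analysis, with vinculin as loading control. Full-length p53 expressed as a normalized percent amount.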

[3] = tested on: Fibroblast; assay: Cytotoxicity against human fibroblast assessed as reduction in cell viability at 1 mg/ml measured after 48 hrs by fluorescent live-cell promega ApoLive-glo multiplex assay relative to control; procedure, shortened: as §1
[4] = tested on: DMS-114; assay: Cytotoxicity against human DMS-114 cells assessed as reduction in cell viability at up tp 500 ug/ml; conditions: dose 500 µg/ml
[5] = tested on: Premature termination codon; assay: Induction of read through activity at TP53 R213X mutant premature termination codon in human DMS-114 cells assessed as increase in production of full length p53 at up to 500 ug/ml measured after 48 hrs by capillary electrophoresis western analysis; conditions: dose microg/ml <=500, time 48.0 hrs; procedure, shortened: as §2
[6] = tested on: DMS-114; assay: Cytotoxicity against human DMS-114 cells assessed as reduction in cell viability at 125 ug/ml; conditions: dose 125 µg/ml
[7] = tested on: DMS-114; assay: Cytotoxicity against human DMS-114 cells assessed as reduction in cell viability at up to 62 ug/ml; conditions: dose <=62 µg/ml
[8] = tested on: Premature termination codon; assay: Induction of read through activity at TP53 R213X mutant premature termination codon in human DMS-114 cells assessed as expression of full length p53 levels at 62 ug/ml measured after 48 hrs by capillary electrophoresis western analysis; conditions: dose 62.0 µg/ml; procedure, shortened: as §2
[9] = tested on: Premature termination codon; assay: Induction of read through activity at TP53 R213X mutant premature termination codon in human DMS-114 cells assessed as increase in production of full length p53 at 125 ug/ml measured after 48 hrs by capillary electrophoresis western analysis; conditions: dose 125.0 µg/ml; procedure, shortened: as §2
[10] = tested on: Premature termination codon; assay: Induction of read through activity at TP53 R213X mutant premature termination codon in human DMS-114 cells assessed as increase in production of full length p53 at 500 ug/ml measured after 48 hrs by capillary electrophoresis western analysis relative to control; conditions: dose 500.0 µg/ml; procedure, shortened: as §2

SMILES | Activity [1] | Activity [3] [%] | Activity [4] | Activity [5] | further results
C[C@H](N)[C@H]1O[C@@H](O[C@@H]2[C@@H](O)[C@H](N)C[C@H](N)[C@H]2O[C@H]2O[C@H]([C@H](O)CO)[C@@H](O)[C@H](O)[C@H]2O)[C@H](O)[C@@H]1O | Non-Toxic | 15 | Non-Toxic |  | Activity [2]: Active
C[C@H](N)[C@H]1O[C@@H](O[C@@H]2[C@@H](O)[C@H](N)C[C@H](N)[C@H]2O[C@H]2O[C@H]([C@H](C)O)[C@@H](O)[C@H](O)[C@H]2O)[C@H](O)[C@@H]1O |  |  | Non-Toxic | inactive | 
C[C@H](N)[C@H]1O[C@@H](O[C@@H]2[C@@H](O)[C@H](N)C[C@H](N)[C@@H]2O[C@H]2O[C@H]([C@@H](C)O)[C@@H](O)[C@H](O)[C@H]2N)[C@H](O)[C@@H]1O |  | 50 |  |  | Activity [6]: Toxic; Activity [7]: Non-Toxic; Activity [8]: Active
C[C@H](N)[C@H]1O[C@@H](O[C@@H]2[C@@H](O)[C@H](N)C[C@H](N)[C@H]2O[C@H]2O[C@H]([C@@H](C)N)[C@@H](O)[C@H](O)[C@H]2O)[C@H](O)[C@@H]1O |  |  |  | inactive | 
C[C@H](N)[C@H]1O[C@@H](O[C@@H]2[C@@H](O)[C@H](N)C[C@H](N)[C@H]2O[C@H]2O[C@H]([C@@H](C)O)[C@@H](O)[C@H](O)[C@H]2O)[C@H](O)[C@@H]1O | Non-Toxic |  | Non-Toxic |  | Activity [9]: Active; Activity [10]: 18%
